High-throughput results: PubChem, The Scripps Research Institute Molecular Screening Center
Compounds with a hit are over-represented: about 1.2% of the library has one in this group of screens.
proCasp7 act – counter-screen: procaspase-7 (human) activation; 330,000 tested, 0.093% active; activation, % at 8.5 µM; recombinant procaspase-7, Ac-DEVD-pNA absorbance 405 nm; D23A/D198A/D206A triple mutant, cannot self-cleave; scale: DMSO 0, 5 µM enzyme 100;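 active = percent activation above the screen-wide mean plus 3 SD, cut at about 25% in these data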
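Test system: Procaspase-7 triple mutant (PC-7 D3A). Also added: Ac-DEVD-pNA substrate, 400 µM as added. Schedule: 1 h enzyme–compound preincubation and 2 h substrate reaction, both 25 °C. Signal: p-Nitroaniline absorbance at 405 nm, read at 0 and 120 min. Control set: low DMSO alone, high DMSO plus 5 µM PC-7.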
procasp3 activ – activates human procaspase-3; P42574; recombinant procaspase-3 D3A, Ac-DEVD-pNA absorbance 405 nm; activation, % at 8.5 µM; 330,000 tested, 0.11% active;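 active = activation above the mean of all tested compounds plus 3 SD, cut at about 21% in these data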
Target sequence (P42574 whole entry D9A/D28A/D175A): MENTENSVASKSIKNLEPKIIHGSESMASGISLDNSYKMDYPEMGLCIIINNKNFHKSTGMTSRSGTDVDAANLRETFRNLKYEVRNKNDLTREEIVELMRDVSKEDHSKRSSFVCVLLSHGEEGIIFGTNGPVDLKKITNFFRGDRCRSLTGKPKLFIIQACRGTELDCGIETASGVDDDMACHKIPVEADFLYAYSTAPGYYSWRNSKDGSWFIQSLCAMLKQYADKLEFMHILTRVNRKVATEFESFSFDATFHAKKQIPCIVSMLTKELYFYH
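Evaluation: percent activation relative to control range; Material: Procaspase-3 D3A mutant, all three cleavage aspartates alanine; Compound: single dose, 8.5 µM nominal compound, 0.8% DMSO; Replication: one well per compound; Signal: absorbance at 405 nm, 0 and 120 min; Schedule: 1 h preincubation plus 2 h reaction at 25 °C.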
IDE act – activators of human insulin-degrading enzyme in cells | HEK cells, FAbeta-B cleavage, fluorescence polarization; 0% vehicle, 100% cell-free pure enzyme wells | AID 493087 | P14735 | activation, % at 5.96 µM | 340,000 tested, 0.073% active;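 active = activation above the mean of all tested compounds plus 3 SD, set per screening campaign, cut at about 17% in these data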
IDE inh – inhibits human insulin-degrading enzyme in HEK cells. inhibition, % at 5.59 µM. P14735. FAbetaB cleavage, fluorescence polarization. 320,000 tested, 0.41% active;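 active = percent inhibition above the average of all tested compounds plus 3 SD, set per screening campaign, cut at about 16% in these data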;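 also: IDE supplied by intact live HEK cells; FP after avidin binding of uncleaved biotin substrate so inhibition keeps polarization high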
TPT1 inhibitor – blocks Candida albicans tRNA 2'-phosphotransferase; inhibition, % at 5 µM; recombinant caTPT1, FP RNA substrate dephosphorylation; AID 1962; 300,000 tested, 0.81% active;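 active = inhibition above the mean of all tested compounds plus 3 SD, set per screening campaign, cut at about 24% in these data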
caTPT1 confirm – TPT1 (C. albicans) inhibition, confirmation. shares compounds with TPT1 inhibitor. 2,400 tested, 74% active. recombinant caTPT1, fluorescence polarization, RNase T1 coupled. inhibition, % at 5 µM;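 active = inhibition above the primary screen limit, the mean inhibition of all tested compounds plus 3 SD, cut at about 25% in these data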
RNase T1 counter – RNase T1 inhibition in TPT1 counter-screen; shares compounds with TPT1 inhibitor; RNase T1 cleavage, fluorescence polarization, 1536-well; inhibition, % at 5 µM; 2,400 tested, 83% active;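 active = inhibition above the solvent-only control well mean plus 3 SD, limit set per screening run, cut at about 23% in these data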;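 also: inhibitors block cleavage so intact labeled substrate keeps polarization high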
Target sequence (P00651 whole entry, looked up): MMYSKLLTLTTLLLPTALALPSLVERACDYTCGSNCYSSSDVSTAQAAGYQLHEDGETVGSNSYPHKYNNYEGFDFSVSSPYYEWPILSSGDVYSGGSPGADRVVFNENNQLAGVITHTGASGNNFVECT
Hits are given with their value; 0 = inactive; - = no result given; + = active, no number.

SMILES	proCasp7 act	procasp3 activ	IDE act	IDE inh	TPT1 inhibitor	caTPT1 confirm	RNase T1 counter
CCOC(=O)c1[nH]c(C)c(C(=O)Nc2ccc(C)c(Cl)c2)c1C	0	0	0	0	28	0	0
CCOC(=O)c1c(NC(=O)COC(=O)Cc2n[nH]c(=O)c3ccccc23)sc(C(=O)NC)c1C	0	0	0	0	-	-	-
O=C(N/N=C/c1sc(N2CCOCC2)nc1-c1ccccc1)c1cccc(S(=O)(=O)N2CCOCC2)c1	0	0	0	0	60	60	69
CCN(C(=O)c1ccc(S(=O)(=O)N2CCCCC2)cc1)C1CCS(=O)(=O)C1 (stereo not drawn)	0	0	0	0	0	-	-
Cn1cccc1/C=C1\SC(=S)N(NC(=O)c2cccc(Cl)c2)C1=O	0	0	0	0	86.0	97.6	110.5
CCOC(=O)c1sc2cc([N+](=O)[O-])cc(SCC(C)C)c2c1N	0	0	0	0	31.7	35.4	46.4
Cn1c(N)c(C(=O)COC(=O)CNC(=O)c2ccccc2F)c(=O)n(C)c1=O	0	0	0	0	-	-	-
CC(C)N1CCc2c(sc(NC(=O)c3ccc(C(=O)c4ccccc4)cc3)c2C(N)=O)C1	0	0	0	0	35	31	48
COc1cccc(NC(=O)CSc2nc3ccccc3nc2N2CCOCC2)c1	0	0	0	0	0	-	-
CCc1c(C(=O)N2CCCN(C)CC2)csc1C	0	0	0	0	0	-	-
COc1cc(/C=C2\C(=O)ON=C2c2ccccc2)cc(Br)c1O	0	0	0	0	43	138	139
Cc1nn(CC(=O)c2ccccc2Cl)c(C)c1[N+](=O)[O-]	0	0	0	0	0	-	-
CCCCN1C(=O)C2(NNc3ccccc3O2)c2ccccc21 (stereo not drawn)	0	0	0	0	91	94	102
N#Cc1c(-c2cccs2)nc(SCC(=O)c2cccs2)[nH]c1=O	0	0	0	0	40	0	30
Cc1ccc(C)c(N/C=C(\C#N)c2nc3ccccc3o2)c1	0	0	0	0	0	-	-
N#Cc1c(N)sc2c1CCN(CCc1ccccc1)C2	0	0	0	0	75	71	82
CCOc1ccc(N(C)c2ccc(/C=C3/SC(=S)NC3=O)cc2)cc1	0	0	0	0	115	128	127
CN(CC(=O)Nc1ccccc1C(F)(F)F)C(=O)Cc1ccc(S(=O)(=O)N2CCOCC2)s1	0	0	0	0	0	-	-
Cn1c(CC(=O)Nc2ccccc2)nnc1SCC(=O)NC1CCCC1	0	0	0	0	0	-	-
O=C(CN1C(=O)S/C(=C\c2ccccn2)C1=O)Nc1ccccc1	-	-	0	-	-	-	-
COc1ccc(/C=C2\CC/C(=C\c3ccc(OC)cc3OC)C2=O)c(OC)c1	0	0	0	0	148	148	138
CC(C)OC(=O)CN1C(=O)S/C(=C/c2ccc(N3CCCCC3)o2)C1=O	0	0	0	0	180	+	179
CCOC(=O)SC1=N/C(=C\c2ccc(N(C)C)cc2)C(=O)S1	0	0	0	0	82	101	102
CC(O)CCC(=O)NNC1=CC(=O)CC(C)(C)C1 (stereo not drawn)	0	0	-	0	0	-	-
CC1=Nc2ccccc2/C1=C/c1sc(=N)n(-c2nccs2)c1O	0	0	0	0	99	112	122
COc1ccccc1OC(=O)Nc1ccc(Cl)cc1	0	0	0	0	41	0	0
Cc1c(C(=O)NCCNc2ncc(C(F)(F)F)cc2Cl)cccc1[N+](=O)[O-]	0	0	0	0	0	-	-
COc1cc(/C=c2\sc3n(c2=O)C(c2ccccc2)C(c2ccccc2)=NN=3)ccc1O (stereo not drawn)	0	0	0	0	35.3	49.5	56.4
COc1ccc(-c2c/c(=N\c3nc(-c4ccccc4)c(C)s3)c3ccccc3o2)cc1O	0	0	0	0	27	0	31
